Activity calls are given as the source filed them. The rule behind the calls is not given here.
Key:
Plasmodium falciparum [1] = experiment: Antiplasmodial activity against chloroquine-resistant Plasmodium falciparum W2; type: functional, organism-based
[2] = Inhibition of beta-hematin formation by BHIA assay; type: functional
[3] = Drug uptake in human RBC at 50 uM in absence of 10 um ferriprotoporphyrin 9; type: ADME, cell-based; settings: erythrocyte
Outline: (§1)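 Washed human RBC given 50 μM compound for 30 min at 37°C, with or without 10 μM FP. Total uptake and membrane-bound fraction measured fluorimetrically after washing and CHCl3-1 N HCl extraction. One representative experiment in triplicate.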

[4] = Octanol-water partition coefficient, log P of the compound; type: physicochemical
Plasmodium falciparum [5] = experiment: Resistance index, ratio of IC50 for chloroquine-resistant Plasmodium falciparum W2 to IC50 for chloroquine-susceptible Plasmodium falciparum D10; type: functional
[6] = Toxicity in human RBC assessed as potentiation of ferriprotoporphyrin 9-induced hemolysis at 50 uM after 2hrs in presence of 10 uM; type: cell-based; settings: erythrocyte
Outline: (§2)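 Human RBC at 5% Htc in PBS-glucose held 2 h at 37°C with a range of compound concentrations, alone or with 10 μM FP. Cells spun down; hemolysis read as A412 of released Hb in supernatant. Five experiments in triplicate.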

Homo sapiens [7] = species on record: Homo sapiens; experiment: Ratio of binding affinity to human RBC membrane parasitized with Plasmodium falciparum W2 to binding affinity to normal human RBC
Outline: (§3)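 Human A+ RBC (citrate-phosphate-dextrose, ≤10 days), washed in cold PBS, held at 15% Htc in PBS-5 mM glucose. Incubation with compound (10 to 50 μM, 50 μM for parasitized comparisons) 30 min at 37°C. Normal RBC or D10/W2-parasitized RBC at 4,0% parasitemia. Cells pelleted, washed free of unbound drug, extracted into CHCl3-1 N HCl, quinoline read by fluorescence.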

Erythrocyte = experiment: Induction of denaturation of hemoglobin in human RBC in acidic condition assessed as denatured hemoglobin level per millimitre of packed RBC; type: functional
Outline: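 Fitch-Russell method: intact RBC from 50 μl packed cells brought to 10 ml in 150 mM sodium acetate pH 5.0, held 90 min at 39°C with or without compound at 100 μM. Pellets spun at 3,500 × g, washed thrice in acetate, dissolved in 10 mM Tris-HCl, 2.5% SDS, 0.2 N NaOH; denatured Hb taken as FP from A412 minus A700.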

[8] = Toxicity in human RBC assessed as hemolysis pretreated at 50 uM for 30 mins followed by washing and incubated with 40 uM ferriprotoporphyrin 9 for 2hrs; type: cell-based; settings: erythrocyte
Outline: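 RBC exposed 30 min to 50 μM compound, washed, then held 2 h with 40 μM FP; hemolysis read from supernatant Hb at A412.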

Homo sapiens [9] = species on record: Homo sapiens; experiment: Ratio of binding affinity to human RBC membrane parasitized with Plasmodium falciparum D10 to binding affinity to normal human RBC; outline: as §3
Plasmodium falciparum [10] = experiment: Antiplasmodial activity against chloroquine-susceptible Plasmodium falciparum D10; type: functional, organism-based
[11] = Toxicity in human RBC assessed as hemolysis at 50 uM; type: cell-based; settings: erythrocyte; outline: as §2
[12] = Drug uptake in human RBC at 50 uM in presence of 10 um ferriprotoporphyrin 9; type: ADME, cell-based; settings: erythrocyte; outline: as §1
[13] = Distribution coefficient, log D of the compound at pH 7.4; type: physicochemical; settings: octanol/water
Ferriprotoporphyrin IX = experiment: Binding affinity to ferriprotoporphyrin 9sassessed as quenching of Soret band in presence of 40% DMSO-10 mM sodium phosphate buffer at pH 6.0
Outline: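 Heme (FP, fresh stock in 0.02 N NaOH diluted in PBS) at 15 μM final in 10 mM sodium phosphate pH 6.0 with 40% DMSO, compound added at 1 to 200 μM; absorption spectra read after 2 min, Soret band quenching followed. Job's plot run in parallel (FP plus compound totalling 10 μM, A400 difference vs molar ratio). Three experiments in triplicate.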

[14] = Vacuolar accumulation ratio of the compound at pH 5.2; type: ADME
Outline: (§4)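 VAR taken as antilog of calculated log D7.4 minus calculated log D5.2. log D from log P and pKa values measured potentiometrically at 25°C in 0.15 M KCl (n-octanol/0.15 M KCl partitioning). LAR calculated by an earlier published procedure.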

[15] = Toxicity in human RBC assessed as hemolysis at 50 uM at 40 degC in presence of 10 uM ferriprotoporphyrin 9; type: cell-based, Erythrocyte; settings: human red blood cells (RBC), read-out: Activity
Outline: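 Hemolysis assay as for the 37°C format (5% Htc RBC, PBS-glucose, 2 h, 10 μM FP, supernatant A412 read-out), but run at 40°C.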

Homo sapiens [16] = species on record: Homo sapiens; experiment: Binding affinity to normal human RBC membrane in presence of 15% hematocrit by fluorimetric method; outline: as §3
[17] = Lipid accumulation ratio of the compound; type: physicochemical; outline: as §4

Row | SMILES | IC50 (Plasmodium falciparum [1]) | IC90 (Plasmodium falciparum [1]) | IC50 [2] | inhibition [2] | Drug uptake [3] | logP [4] | Ratio IC50 (Plasmodium falciparum [5]) | Activity [6] | Ratio (Homo sapiens [7]) | Activity (Erythrocyte) | Activity [8] | Ratio (Homo sapiens [9]) | IC50 (Plasmodium falciparum [10]) | IC90 (Plasmodium falciparum [10]) | Activity [11] | Drug uptake [12] | logD [13] | Activity (Ferriprotoporphyrin IX) | hemolysis at 50 µM [15] | Activity (Homo sapiens [16]) | other results
1 | Clc1ccc2c(N[C@H]3CCCN4CCCC[C@H]34)ccnc2c1 | 21.3 nM | 33.1 nM | 1.12 equiv | Dose-dependent effect | 18% | 4.57 | 0.88 | Toxic | 1.5 | Active | Non-toxic | 2 | 24.2 nM | 35.1 nM | Non-toxic | 50% | 2.69 | Active | 50% | Dose-dependent effect | Ratio [14]: 14900; Ratio [17]: 490
2 | Clc1ccc2c(NC[C@@H]3CCCN4CCCC[C@H]34)ccnc2c1 | 41.8 nM | 54.9 nM | 1.52 equiv | Dose-dependent effect | 18% | 4.94 | 1.59 | Toxic | 2 | Active | Non-toxic | 1.5 | 26.4 nM | 34.3 nM | Non-toxic | 50% | 2.26 | Active | 28% | Dose-dependent effect | Ratio [14]: 22600; Ratio [17]: 182
3 | CCN(CC)CCCC(C)Nc1ccnc2cc(Cl)ccc12 (stereo not drawn) [CHLOROQUINE] |  | 441 nM |  |  | 10% |  |  | Toxic |  | 40 nmol/h | Non-toxic |  |  | 44.6 nM | Non-toxic |  |  |  | 84% | Dose-dependent effect | 

— ChEMBL document CHEMBL1671669, “Novel antimalarial aminoquinolines: heme binding and effects on normal or Plasmodium falciparum-parasitized human erythrocytes” (Antimicrob Agents Chemother, 2009)
